Tested on: U2OS
Assay: Multiplex assay against U2OS
Assay type: toxicity, cell-based
Details: human
Summary of the method: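 Imaging took place on a CQ1 microscope at 37°C and 5% CO2 once compound had been added to live cells stained at seeding with Hoechst33342, BioTracker Green Microtubule Cytoskeleton Dye, MitoTracker Red and Annexin V Alexa Fluor 680. CellPathfinder machine-learning gating classed cells as Hoechst high-intensity objects or normal cells, classed normal cells as having healthy, pyknosed or fragmented nuclei, and classed pyknosed cells as mitotic or apoptotic. Tubulin, mitochondrial-mass and membrane-permeability phenotypes are per cents of the healthy-nucleus cells.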

[1] = 12 h, 1 µM, compound concentration 1 uM, replicate 1
[2] = 12 h, 1 µM, compound concentration 1 uM, replicate 2
[3] = 12 h, 10 µM, compound concentration 10 uM, replicate 1
[4] = 12 h, 10 µM, compound concentration 10 uM, replicate 2
[5] = 24 h, 1 µM, compound concentration 1 uM, replicate 1
[6] = 24 h, 1 µM, compound concentration 1 uM, replicate 2
[7] = 24 h, 10 µM, compound concentration 10 uM, replicate 1
[8] = 24 h, 10 µM, compound concentration 10 uM, replicate 2
[9] = 48 h, 1 µM, compound concentration 1 uM, replicate 1
[10] = 48 h, 1 µM, compound concentration 1 uM, replicate 2
[11] = 48 h, 10 µM, compound concentration 10 uM, replicate 1
[12] = 48 h, 10 µM, compound concentration 10 uM, replicate 2

CCNC1(C(N)=O)CCN(c2ncnc3c2nc(-c2ccccc2Cl)n3-c2ccc(Cl)cc2)CC1 [OTENABANT]
Population Apoptotic (%) [1]: 77%
Population Fragmented Nuclei (%) [1]: 30%
Population Healthy Nuclei (%) [1]: 60%
Population Hoechst High Intensity Objects (%) [1]: 3%
Population Membrane Permeable-Phenotype (%) [1]: 13%
Population Mitochondria Different-Phenotype (%) [1]: 7%
Population Mitotic Cells (%) [1]: 22%
Population Normal (%) [1]: 96%
Population Pyknosed Nuclei (%) [1]: 9%
Population Tubulin-Different-Phenotype (%) [1]: 4%
Total Cell Count [1]: 254
Population Apoptotic (%) [2]: 85%
Population Fragmented Nuclei (%) [2]: 17%
Population Healthy Nuclei (%) [2]: 74%
Population Hoechst High Intensity Objects (%) [2]: 2%
Population Membrane Permeable-Phenotype (%) [2]: 11%
Population Mitochondria Different-Phenotype (%) [2]: 22%
Population Mitotic Cells (%) [2]: 14%
Population Normal (%) [2]: 97%
Population Pyknosed Nuclei (%) [2]: 7%
Population Tubulin-Different-Phenotype (%) [2]: 10%
Total Cell Count [2]: 93
Population Apoptotic (%) [3]: 58%
Population Fragmented Nuclei (%) [3]: 31%
Population Healthy Nuclei (%) [3]: 48%
Population Hoechst High Intensity Objects (%) [3]: 6%
Population Membrane Permeable-Phenotype (%) [3]: 81%
Population Mitochondria Different-Phenotype (%) [3]: 63%
Population Mitotic Cells (%) [3]: 41%
Population Normal (%) [3]: 93%
Population Pyknosed Nuclei (%) [3]: 19%
Population Tubulin-Different-Phenotype (%) [3]: 89%
Total Cell Count [3]: 211
Population Apoptotic (%) [4]: 70%
Population Fragmented Nuclei (%) [4]: 21%
Population Healthy Nuclei (%) [4]: 60%
Population Hoechst High Intensity Objects (%) [4]: 0%
Population Membrane Permeable-Phenotype (%) [4]: 65%
Population Mitochondria Different-Phenotype (%) [4]: 73%
Population Mitotic Cells (%) [4]: 30%
Population Normal (%) [4]: 99%
Population Pyknosed Nuclei (%) [4]: 18%
Population Tubulin-Different-Phenotype (%) [4]: 76%
Total Cell Count [4]: 112
Population Apoptotic (%) [5]: 79%
Population Fragmented Nuclei (%) [5]: 26%
Population Healthy Nuclei (%) [5]: 61%
Population Hoechst High Intensity Objects (%) [5]: 3%
Population Membrane Permeable-Phenotype (%) [5]: 11%
Population Mitochondria Different-Phenotype (%) [5]: 5%
Population Mitotic Cells (%) [5]: 20%
Population Normal (%) [5]: 96%
Population Pyknosed Nuclei (%) [5]: 11%
Population Tubulin-Different-Phenotype (%) [5]: 7%
Total Cell Count [5]: 308
Population Apoptotic (%) [6]: 80%
Population Fragmented Nuclei (%) [6]: 24%
Population Healthy Nuclei (%) [6]: 62%
Population Hoechst High Intensity Objects (%) [6]: 4%
Population Membrane Permeable-Phenotype (%) [6]: 15%
Population Mitochondria Different-Phenotype (%) [6]: 15%
Population Normal (%) [6]: 95%
Population Pyknosed Nuclei (%) [6]: 13%
Population Tubulin-Different-Phenotype (%) [6]: 5%
Total Cell Count [6]: 120
Population Apoptotic (%) [7]: 69%
Population Fragmented Nuclei (%) [7]: 29%
Population Healthy Nuclei (%) [7]: 49%
Population Hoechst High Intensity Objects (%) [7]: 3%
Population Membrane Permeable-Phenotype (%) [7]: 55%
Population Mitochondria Different-Phenotype (%) [7]: 75%
Population Mitotic Cells (%) [7]: 30%
Population Normal (%) [7]: 96%
Population Pyknosed Nuclei (%) [7]: 20%
Population Tubulin-Different-Phenotype (%) [7]: 78%
Total Cell Count [7]: 218
Population Apoptotic (%) [8]: 80%
Population Fragmented Nuclei (%) [8]: 28%
Population Healthy Nuclei (%) [8]: 53%
Population Membrane Permeable-Phenotype (%) [8]: 47%
Population Mitochondria Different-Phenotype (%) [8]: 72%
Population Mitotic Cells (%) [8]: 20%
Population Pyknosed Nuclei (%) [8]: 18%
Population Tubulin-Different-Phenotype (%) [8]: 62%
Total Cell Count [8]: 137
Population Apoptotic (%) [9]: 86%
Population Fragmented Nuclei (%) [9]: 24%
Population Healthy Nuclei (%) [9]: 64%
Population Hoechst High Intensity Objects (%) [9]: 1%
Population Membrane Permeable-Phenotype (%) [9]: 7%
Population Mitochondria Different-Phenotype (%) [9]: 4%
Population Mitotic Cells (%) [9]: 13%
Population Normal (%) [9]: 98%
Population Pyknosed Nuclei (%) [9]: 10%
Population Tubulin-Different-Phenotype (%) [9]: 3%
Total Cell Count [9]: 416
Population Apoptotic (%) [10]: 52%
Population Fragmented Nuclei (%) [10]: 16%
Population Healthy Nuclei (%) [10]: 69%
Population Hoechst High Intensity Objects (%) [10]: 4%
Population Membrane Permeable-Phenotype (%) [10]: 13%
Population Mitochondria Different-Phenotype (%) [10]: 10%
Population Mitotic Cells (%) [10]: 47%
Population Normal (%) [10]: 95%
Population Pyknosed Nuclei (%) [10]: 14%
Population Tubulin-Different-Phenotype (%) [10]: 9%
Total Cell Count [10]: 137
Population Apoptotic (%) [11]: 86%
Population Fragmented Nuclei (%) [11]: 32%
Population Healthy Nuclei (%) [11]: 43%
Population Hoechst High Intensity Objects (%) [11]: 7%
Population Membrane Permeable-Phenotype (%) [11]: 49%
Population Mitochondria Different-Phenotype (%) [11]: 55%
Population Mitotic Cells (%) [11]: 13%
Population Normal (%) [11]: 92%
Population Pyknosed Nuclei (%) [11]: 23%
Population Tubulin-Different-Phenotype (%) [11]: 51%
Total Cell Count [11]: 269
Population Apoptotic (%) [12]: 80%
Population Fragmented Nuclei (%) [12]: 29%
Population Healthy Nuclei (%) [12]: 45%
Population Hoechst High Intensity Objects (%) [12]: 10%
Population Membrane Permeable-Phenotype (%) [12]: 43%
Population Mitochondria Different-Phenotype (%) [12]: 66%
Population Mitotic Cells (%) [12]: 20%
Population Normal (%) [12]: 89%
Population Pyknosed Nuclei (%) [12]: 24%
Population Tubulin-Different-Phenotype (%) [12]: 49%
Total Cell Count [12]: 138

— ChEMBL document CHEMBL5058577, “EUbOPEN Chemogenomics Library 2 (Multiplex)” (2022)
